Among the data in ChEMBL document CHEMBL1155278, “3,4-Diaryl-isoxazoles and -imidazoles as potent dual inhibitors of p38alpha mitogen activated protein kinase and casein kinase 1delta” (J Med Chem, 2009) are Activity and Ratio IC50 values, retold here.

The target of experiment [1] is Serine/threonine-protein kinase 26 (Homo sapiens) (UniProt Q9P289). The experiment is described as follows: Inhibition of MST4 assessed as residual activity at 0.1 uM by Cherenkov counting relative to control in presence of 20 uM ATP. Summed up:
(§1)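 Single-concentration selectivity screen at 0.1 μM against a panel of 76 protein kinases. Each kinase was run at an ATP level approximating its Km for ATP. Output is mean residual activity as % of the control assay without compound, n = 3 ± SD.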

Experiment [2] addresses Insulin-like growth factor 1 receptor (Homo sapiens) (UniProt P08069). The experiment is described as follows: Inhibition of IGF1R assessed as residual activity at 0.1 uM by Cherenkov counting relative to control in presence of 5 uM ATP. Summed up: (§2)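 Single-concentration screen at 0.1 µM across a panel of 76 protein kinases. Each kinase was run at an ATP concentration approximating its ATP Km. Results are % mean residual activity versus control assays without compound (n = 3 ± SD).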

A short description of experiment [3]: Selectivity ratio of IC50 for recombinant CK1epsilon to IC50 for GST-fused rat CK1delta.
Experiment [4] concerns the target Dual specificity mitogen-activated protein kinase kinase 1 (Homo sapiens) (UniProt Q02750). The experiment in a line: Inhibition of MKK1 assessed as residual activity at 0.1 uM by Cherenkov counting relative to control in presence of 5 uM ATP. Summed up: as §1
Experiment [5] addresses Mitogen-activated protein kinase 12 (Homo sapiens) (UniProt P53778). The experiment is described as follows: Inhibition of p38-gamma assessed as residual activity at 0.1 uM by Cherenkov counting relative to control. A digest of the protocol:
(§3)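 Single-concentration screen at 0.1 μM in a 76-kinase panel. ATP for each kinase was set near its Km for ATP. Residual activity is given as a percentage of control assays without compound, mean of n = 3 ± SD.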

Experiment [6] has as its target Mitogen-activated protein kinase 13 (Homo sapiens) (UniProt O15264). The experiment in a line: Inhibition of p38delta assessed as residual activity at 0.1 uM by Cherenkov counting relative to control. Summed up: as §3
Experiment [7] has as its target MAP kinase-interacting serine/threonine-protein kinase 1 (Homo sapiens) (UniProt Q9BUB5). The experiment in a line: Inhibition of MNK1 assessed as residual activity at 0.1 uM by Cherenkov counting relative to control in presence of 50 uM ATP. A digest of the protocol: as §1
Experiment [8] concerns the target T1, Eukaryotic elongation factor 2 kinase (Homo sapiens) (UniProt O00418).
T1 sequence (whole entry): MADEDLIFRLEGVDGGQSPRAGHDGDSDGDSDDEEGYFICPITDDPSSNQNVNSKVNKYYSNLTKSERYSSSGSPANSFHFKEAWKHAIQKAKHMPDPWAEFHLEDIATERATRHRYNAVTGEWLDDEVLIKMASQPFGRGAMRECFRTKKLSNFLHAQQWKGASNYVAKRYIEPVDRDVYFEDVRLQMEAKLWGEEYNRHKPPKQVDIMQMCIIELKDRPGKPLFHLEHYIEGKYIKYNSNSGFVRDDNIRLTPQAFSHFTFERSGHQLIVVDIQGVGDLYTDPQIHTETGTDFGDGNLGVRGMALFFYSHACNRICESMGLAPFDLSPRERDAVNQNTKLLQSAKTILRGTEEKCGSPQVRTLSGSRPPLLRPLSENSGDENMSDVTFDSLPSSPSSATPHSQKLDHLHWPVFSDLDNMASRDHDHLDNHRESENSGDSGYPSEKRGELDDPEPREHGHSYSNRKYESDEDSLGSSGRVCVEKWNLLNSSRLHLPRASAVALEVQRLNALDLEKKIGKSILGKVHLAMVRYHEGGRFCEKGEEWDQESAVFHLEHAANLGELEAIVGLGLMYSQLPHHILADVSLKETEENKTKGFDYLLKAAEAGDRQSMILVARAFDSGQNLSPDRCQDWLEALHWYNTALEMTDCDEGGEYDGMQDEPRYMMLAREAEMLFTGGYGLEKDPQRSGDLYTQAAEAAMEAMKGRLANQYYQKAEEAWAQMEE
The experiment is described as follows: Inhibition of EF2K assessed as residual activity at 0.1 uM by Cherenkov counting relative to control in presence of 5 uM ATP. Summed up:
as §2

Experiment [9] has as its target MAP kinase-activated protein kinase 2 (Homo sapiens) (UniProt P49137). The experiment is described as follows: Inhibition of MAPKAPK2 assessed as residual activity at 10 uM by Cherenkov counting relative to control in presence of 20 uM ATP.
The target in experiment [10] is Calcium/calmodulin-dependent protein kinase kinase 1 (Homo sapiens) (UniProt Q8N5S9). The experiment is described as follows: Inhibition of CAMKKalpha assessed as residual activity at 10 uM by Cherenkov counting relative to control. Summed up: (§4)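 Single-point profiling at 10 µM in a panel of 78 protein kinases. Kinase activity is expressed as a percentage relative to control assays without compound.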

The nature of experiment [11]: Inhibition of CK2 assessed as residual activity at 10 uM by Cherenkov counting relative to control in presence of 5 uM ATP. Summed up: as §4
Experiment [12] deals with Tyrosine-protein kinase CSK (Homo sapiens) (UniProt P41240). The experiment in a line: Inhibition of CSK assessed as residual activity at 10 uM by Cherenkov counting relative to control in presence of 20 uM ATP. A digest of the protocol: as §4
Experiment [13] has as its target Insulin receptor-related protein (Homo sapiens) (UniProt P14616). The experiment is described as follows: Inhibition of IRR assessed as residual activity at 10 uM by Cherenkov counting relative to control in presence of 5 uM ATP.
The target in experiment [14] is Ribosomal protein S6 kinase alpha-1 (Homo sapiens) (UniProt Q15418). The experiment in a line: Inhibition of RSK1 assessed as residual activity at 10 uM by Cherenkov counting relative to control. Summed up: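 Single-concentration profiling at 10 μM in a 78-kinase panel. Kinase activity is expressed as a percentage of control assays run without compound.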

Chain of Calcium/calmodulin-dependent protein kinase kinase 1 (Homo sapiens) (Q8N5S9 whole entry, looked up): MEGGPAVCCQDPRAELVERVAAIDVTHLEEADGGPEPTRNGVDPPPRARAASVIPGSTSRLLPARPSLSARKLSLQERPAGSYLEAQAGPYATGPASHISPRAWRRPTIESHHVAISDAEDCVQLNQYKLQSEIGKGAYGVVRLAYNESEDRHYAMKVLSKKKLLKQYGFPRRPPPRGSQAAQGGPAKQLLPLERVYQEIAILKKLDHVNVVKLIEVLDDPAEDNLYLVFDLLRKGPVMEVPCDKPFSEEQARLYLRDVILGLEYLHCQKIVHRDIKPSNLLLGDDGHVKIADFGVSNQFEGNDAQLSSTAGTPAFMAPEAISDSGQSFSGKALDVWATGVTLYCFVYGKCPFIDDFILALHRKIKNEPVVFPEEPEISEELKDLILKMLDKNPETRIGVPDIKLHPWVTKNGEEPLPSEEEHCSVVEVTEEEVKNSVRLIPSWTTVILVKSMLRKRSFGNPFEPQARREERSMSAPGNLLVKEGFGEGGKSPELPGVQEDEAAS
Chain of MAP kinase-interacting serine/threonine-protein kinase 1 (Homo sapiens) (Q9BUB5 whole entry, looked up): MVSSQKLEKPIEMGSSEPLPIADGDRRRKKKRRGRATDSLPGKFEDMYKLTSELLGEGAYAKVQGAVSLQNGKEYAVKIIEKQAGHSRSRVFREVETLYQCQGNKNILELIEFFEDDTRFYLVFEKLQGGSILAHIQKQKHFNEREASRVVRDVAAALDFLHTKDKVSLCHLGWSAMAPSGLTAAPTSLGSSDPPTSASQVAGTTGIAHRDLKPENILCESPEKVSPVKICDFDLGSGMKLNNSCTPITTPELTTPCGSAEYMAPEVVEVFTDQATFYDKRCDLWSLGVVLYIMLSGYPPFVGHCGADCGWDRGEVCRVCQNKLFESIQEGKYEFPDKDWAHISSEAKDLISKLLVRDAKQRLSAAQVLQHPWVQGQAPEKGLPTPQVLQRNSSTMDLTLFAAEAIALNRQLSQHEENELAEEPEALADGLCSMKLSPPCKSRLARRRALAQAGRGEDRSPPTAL
Chain of Tyrosine-protein kinase CSK (Homo sapiens) (P41240 2-450 limits assumed): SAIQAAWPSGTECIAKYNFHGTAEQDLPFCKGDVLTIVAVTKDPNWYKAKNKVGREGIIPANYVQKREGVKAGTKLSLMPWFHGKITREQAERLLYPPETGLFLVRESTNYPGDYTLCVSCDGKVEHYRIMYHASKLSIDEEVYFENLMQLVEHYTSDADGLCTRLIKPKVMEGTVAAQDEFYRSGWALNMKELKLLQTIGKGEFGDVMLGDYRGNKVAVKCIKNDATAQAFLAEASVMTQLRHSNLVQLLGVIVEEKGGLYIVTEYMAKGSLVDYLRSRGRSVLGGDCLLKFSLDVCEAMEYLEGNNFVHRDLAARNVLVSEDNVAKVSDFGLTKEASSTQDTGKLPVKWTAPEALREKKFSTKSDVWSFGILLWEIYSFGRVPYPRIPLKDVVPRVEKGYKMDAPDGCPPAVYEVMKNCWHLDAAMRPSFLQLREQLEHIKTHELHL
Chain of Insulin-like growth factor 1 receptor (Homo sapiens) (P08069 31-736 limits assumed): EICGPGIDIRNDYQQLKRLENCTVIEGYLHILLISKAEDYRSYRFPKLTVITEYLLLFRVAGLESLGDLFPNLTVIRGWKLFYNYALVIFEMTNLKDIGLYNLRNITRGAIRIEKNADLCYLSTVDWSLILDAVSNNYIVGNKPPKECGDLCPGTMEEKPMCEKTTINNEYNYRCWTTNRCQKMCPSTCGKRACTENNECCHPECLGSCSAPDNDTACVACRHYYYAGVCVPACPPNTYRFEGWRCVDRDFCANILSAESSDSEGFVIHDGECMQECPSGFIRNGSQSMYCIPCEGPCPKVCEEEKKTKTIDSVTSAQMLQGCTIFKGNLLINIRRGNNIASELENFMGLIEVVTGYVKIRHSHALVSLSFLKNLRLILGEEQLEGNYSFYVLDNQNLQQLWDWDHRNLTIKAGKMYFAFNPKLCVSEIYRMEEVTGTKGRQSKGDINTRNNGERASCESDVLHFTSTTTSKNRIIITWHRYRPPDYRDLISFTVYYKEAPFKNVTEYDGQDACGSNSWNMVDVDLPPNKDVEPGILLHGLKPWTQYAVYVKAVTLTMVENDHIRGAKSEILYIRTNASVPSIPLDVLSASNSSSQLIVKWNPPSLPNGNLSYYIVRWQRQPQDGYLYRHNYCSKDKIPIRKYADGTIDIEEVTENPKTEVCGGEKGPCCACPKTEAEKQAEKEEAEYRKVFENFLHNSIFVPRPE
Chain of Insulin-like growth factor 1 receptor (Homo sapiens) (P08069 741-1367 limits assumed): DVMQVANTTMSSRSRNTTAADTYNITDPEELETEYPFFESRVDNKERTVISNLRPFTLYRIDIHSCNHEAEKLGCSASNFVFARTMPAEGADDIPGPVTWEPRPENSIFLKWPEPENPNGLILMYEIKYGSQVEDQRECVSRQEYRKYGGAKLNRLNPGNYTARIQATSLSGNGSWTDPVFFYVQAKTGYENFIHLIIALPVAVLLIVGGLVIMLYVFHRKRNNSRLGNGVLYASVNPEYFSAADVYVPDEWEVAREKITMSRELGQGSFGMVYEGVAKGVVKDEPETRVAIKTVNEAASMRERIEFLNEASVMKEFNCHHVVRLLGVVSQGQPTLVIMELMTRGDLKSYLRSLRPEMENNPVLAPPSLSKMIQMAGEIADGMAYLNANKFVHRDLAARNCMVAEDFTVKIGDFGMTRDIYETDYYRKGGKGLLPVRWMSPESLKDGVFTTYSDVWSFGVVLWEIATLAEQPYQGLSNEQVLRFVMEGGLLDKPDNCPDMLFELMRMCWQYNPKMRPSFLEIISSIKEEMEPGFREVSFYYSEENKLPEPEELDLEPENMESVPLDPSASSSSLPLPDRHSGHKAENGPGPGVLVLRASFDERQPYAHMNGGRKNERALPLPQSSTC
Chain of Mitogen-activated protein kinase 13 (Homo sapiens) (O15264 whole entry): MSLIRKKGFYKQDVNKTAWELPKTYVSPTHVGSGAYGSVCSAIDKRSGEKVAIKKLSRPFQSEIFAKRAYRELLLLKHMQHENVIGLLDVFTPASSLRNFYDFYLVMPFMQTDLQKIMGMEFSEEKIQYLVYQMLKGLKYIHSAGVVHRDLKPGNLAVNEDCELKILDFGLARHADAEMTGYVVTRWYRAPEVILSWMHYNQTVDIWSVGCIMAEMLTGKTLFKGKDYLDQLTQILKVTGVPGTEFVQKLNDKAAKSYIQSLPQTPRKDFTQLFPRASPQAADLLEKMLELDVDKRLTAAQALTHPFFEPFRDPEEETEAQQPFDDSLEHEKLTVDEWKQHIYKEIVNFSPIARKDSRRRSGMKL
Chain of Dual specificity mitogen-activated protein kinase kinase 1 (Homo sapiens) (Q02750 whole entry): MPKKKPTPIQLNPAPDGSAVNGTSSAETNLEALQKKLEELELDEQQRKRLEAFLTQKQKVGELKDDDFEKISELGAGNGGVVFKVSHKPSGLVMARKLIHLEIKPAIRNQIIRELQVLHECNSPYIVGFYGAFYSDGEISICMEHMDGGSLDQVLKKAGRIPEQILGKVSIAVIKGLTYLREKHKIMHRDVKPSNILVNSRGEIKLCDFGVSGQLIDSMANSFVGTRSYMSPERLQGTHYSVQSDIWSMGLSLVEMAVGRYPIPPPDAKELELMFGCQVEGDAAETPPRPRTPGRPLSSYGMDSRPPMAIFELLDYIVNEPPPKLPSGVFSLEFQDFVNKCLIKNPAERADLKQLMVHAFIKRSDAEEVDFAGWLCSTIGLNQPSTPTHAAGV
Chain of Serine/threonine-protein kinase 26 (Homo sapiens) (Q9P289 2-416 limits assumed): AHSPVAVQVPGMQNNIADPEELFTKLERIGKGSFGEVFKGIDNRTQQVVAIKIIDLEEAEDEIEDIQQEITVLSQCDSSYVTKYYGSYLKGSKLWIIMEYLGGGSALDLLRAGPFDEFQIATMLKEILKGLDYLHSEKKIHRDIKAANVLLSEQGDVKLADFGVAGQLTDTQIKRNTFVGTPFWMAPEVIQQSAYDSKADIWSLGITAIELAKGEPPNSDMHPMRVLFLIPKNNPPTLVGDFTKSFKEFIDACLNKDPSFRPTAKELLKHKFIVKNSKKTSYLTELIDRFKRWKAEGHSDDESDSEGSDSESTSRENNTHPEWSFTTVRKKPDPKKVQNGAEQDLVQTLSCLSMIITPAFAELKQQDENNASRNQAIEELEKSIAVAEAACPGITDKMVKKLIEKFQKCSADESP
Chain of Mitogen-activated protein kinase 12 (Homo sapiens) (P53778 whole entry): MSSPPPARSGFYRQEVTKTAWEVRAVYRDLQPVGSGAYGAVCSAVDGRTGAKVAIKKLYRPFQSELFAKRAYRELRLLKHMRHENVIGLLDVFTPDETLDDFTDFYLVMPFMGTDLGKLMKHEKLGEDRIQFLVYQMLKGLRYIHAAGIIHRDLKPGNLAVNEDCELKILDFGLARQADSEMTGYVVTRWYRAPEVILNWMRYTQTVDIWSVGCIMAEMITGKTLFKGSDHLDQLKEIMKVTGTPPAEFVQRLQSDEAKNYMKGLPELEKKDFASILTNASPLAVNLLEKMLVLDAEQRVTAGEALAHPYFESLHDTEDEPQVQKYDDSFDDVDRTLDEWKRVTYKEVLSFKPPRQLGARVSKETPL
Chain of MAP kinase-activated protein kinase 2 (Homo sapiens) (P49137 whole entry, looked up): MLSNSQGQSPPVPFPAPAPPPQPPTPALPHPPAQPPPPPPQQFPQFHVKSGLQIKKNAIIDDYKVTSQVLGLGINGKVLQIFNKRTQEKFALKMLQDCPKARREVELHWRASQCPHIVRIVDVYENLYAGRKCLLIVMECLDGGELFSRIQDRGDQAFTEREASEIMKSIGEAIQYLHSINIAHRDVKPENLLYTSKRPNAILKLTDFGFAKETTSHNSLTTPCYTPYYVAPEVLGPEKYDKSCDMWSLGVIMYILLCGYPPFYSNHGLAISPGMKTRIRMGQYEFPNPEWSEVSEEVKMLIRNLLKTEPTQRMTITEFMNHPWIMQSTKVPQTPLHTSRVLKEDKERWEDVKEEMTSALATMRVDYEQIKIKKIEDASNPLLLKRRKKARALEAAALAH

Take `COc1ccc(/C=C/C(=O)Nc2cc(-c3[nH]c(SC)nc3-c3ccc(F)cc3)ccn2)c(OC)c1`: the Activity in [1] was determined as 90%; in [2] it was 87%; in experiment [4], 27%; in experiment [5] it was 84%; in [6] it was 90%; in [7], 91%. For the same molecule, in experiment [8], the Activity is 100%. Also, the Ratio IC50 in experiment [3] amounted to 15.

As to `CC(C)c1onc(-c2ccc(F)cc2)c1-c1ccncc1`, the Activity in experiment [9] came to 105%; in experiment [10], 91%; in experiment [11], 96%; in experiment [12] it was 87%; in [13], 93%; in experiment [14] it was 79%.

Consider `CC(C)c1noc(-c2ccc(F)cc2)c1-c1ccncc1`, for which the Activity in experiment [9] came out at 100%; in experiment [10], 103%; in [11] it was 95%; in experiment [12], 95%; in [13], 94%; in experiment [14] it was 83%.

Regarding `COc1ccc(/C=C/C(=O)Nc2cc(-c3[nH]c([S+](C)[O-])nc3-c3ccc(F)cc3)ccn2)c(OC)c1` (stereo not drawn), the Activity in experiment [1] was 86%; in [2], 107%; in [4], 18%; in experiment [5] it was 97%; in [6], 100%; in experiment [7], 96%. The Activity in experiment [8] is 102%. Besides, in experiment [3], the Ratio IC50 is 41.
